Columns and labels:
Format in all cases: cell-based
Raji [1] = assay: Inhibition of TPA-induced EBV early antigen activation infected in human Raji cells after 48 hrs by immunofluorescence method relative to control; settings: human gammaherpesvirus 4
Raji [2] = assay: Inhibition of TPA-induced EBV early antigen activation infected in human Raji cells assessed as antigen activity at 100 mol ratio/TPA after 48 hrs by immunofluorescence method relative to control; design: scale not given: the % may be the effect or the level left; settings: human gammaherpesvirus 4
[3] = Inhibition of TRK in human MCF7 cells after 48 hrs by ELISA
Procedure, shortened: (§1)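 HepG2 or MCF-7 cells, kept in DMEM with 10% heat-inactivated FCS and penicillin, seeded at 0.50×10⁶ per flask and treated 48 h at 37 °C, 5% CO₂ with compound in DMSO (2.5–40 μg/ml). Cells were homogenized in saline. TRK level was measured by double-antibody sandwich ELISA (OD 450 nm) against a standard curve, in triplicate. IC50 = 50% reduction of TRK relative to untreated cells.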

[4] = Inhibition of TRK in human HepG2 cells after 48 hrs by ELISA; procedure, shortened: as §1
Raji [5] = assay: Inhibition of TPA-induced EBV early antigen activation infected in human Raji cells assessed as antigen activity at 500 mol ratio/TPA after 48 hrs by immunofluorescence method relative to control; design: scale not given: the % may be the effect or the level left; settings: human gammaherpesvirus 4
Raji [6] = assay: Inhibition of TPA-induced EBV early antigen activation infected in human Raji cells assessed as antigen activity at 1000 mol ratio/TPA after 48 hrs by immunofluorescence method relative to control; design: scale not given: the % may be the effect or the level left; settings: human gammaherpesvirus 4
[7] = Cytotoxicity against human Raji cells assessed as cell viability at 1000 mol ratio/TPA after 48 hrs by trypan blue staining method; settings: read-out: Activity
Procedure, shortened: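 Raji cells were treated as in the EBV-EA assay: 48 h at 37 °C with 4 mM n-butyric acid, […] and compound in DMSO (ca. 0.7%), dosed by mol ratio to TPA. Viability of the treated cells was determined by trypan blue staining.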

Raji [8] = assay: Inhibition of TPA-induced EBV early antigen activation infected in human Raji cells assessed as antigen activity at 10 mol ratio/TPA after 48 hrs by immunofluorescence method relative to control; design: scale not given: the % may be the effect or the level left; settings: human gammaherpesvirus 4

In the case of `N=c1c(O)nnc2c(=O)[nH]c3ccccc3n12`, the inhibition (Raji [1]) is reported as “Dose-dependent effect”, the Activity (Raji [2]) is reported as 79% and the IC50 [3] is reported as 20.2 nM. It also gave an IC50 [4] of 18 nM, an Activity (Raji [5]) of 47.1% and an Activity (Raji [6]) of 15%. It also gave a viability at 48 h, 1000 mol ratio/TPA [7] of 60% and an Activity (Raji [8]) of 100%.

With `Oc1nc2ccccc2nc1O` the inhibition (Raji [1]) was “Dose-dependent effect”, the Activity (Raji [2]) was 78.5% and the IC50 [3] was “Not Active”. For the same molecule, the IC50 [4] was “Not Active”, the Activity (Raji [5]) was 46.8% and the Activity (Raji [6]) was 14.2%. The viability at 48 h, 1000 mol ratio/TPA [7] was 60% and the Activity (Raji [8]) was 100%.

Molecule `COc1cccc2c1C(=O)c1c(O)c3c(c(O)c1C2=O)C[C@@](O)(C(=O)CO)C[C@@H]3O[C@H]1C[C@H](N)[C@H](O)[C@H](C)O1` [DOXORUBICIN] has an IC50 [3] of 3.2 nM and an IC50 [4] of 2.5 nM.

In the case of `COc1cccc(OC)c1/C=N/Nc1nc2ccccc2[nH]c1=O`, the inhibition (Raji [1]) is reported as “Dose-dependent effect”, the Activity (Raji [2]) is reported as 81% and the IC50 [3] is reported as 8.75 nM. For the same molecule, the IC50 [4] was 7.5 nM, the Activity (Raji [5]) was 46.6% and the Activity (Raji [6]) was 16.8%. The viability at 48 h, 1000 mol ratio/TPA [7] was 60% and the Activity (Raji [8]) was 100%.

With `CCOC(=O)Cn1c(=O)c(N/N=C/c2c(OC)cccc2OC)nc2ccccc21` the inhibition (Raji [1]) was “Dose-dependent effect”, the Activity (Raji [2]) was 75.6% and the IC50 [3] was 4.6 nM. For the same molecule, the IC50 [4] was 4.1 nM, the Activity (Raji [5]) was 45.7% and the Activity (Raji [6]) was 13.5%. The viability at 48 h, 1000 mol ratio/TPA [7] was 60% and the Activity (Raji [8]) was 100%.

With `O=c1[nH]c2ccccc2n2c(=O)c(O)nnc12` the inhibition (Raji [1]) was “Dose-dependent effect”, the Activity (Raji [2]) was 78.6% and the IC50 [3] was 27.8 nM. For the same molecule, the IC50 [4] was 20 nM, the Activity (Raji [5]) was 47% and the Activity (Raji [6]) was 14.2%. The viability at 48 h, 1000 mol ratio/TPA [7] was 60% and the Activity (Raji [8]) was 100%.

For `CN1C(=S)NNC12Nc1ccccc1NC2=O` (stereo not given), the inhibition (Raji [1]) was “Dose-dependent effect”, the Activity (Raji [2]) was 84.6% and the Activity (Raji [5]) was 48.3%. The Activity (Raji [6]) was 18.7%, the viability at 48 h, 1000 mol ratio/TPA [7] was 60% and the Activity (Raji [8]) was 100%.

In the case of `CC(C)=NNc1nc2ccccc2[nH]c1=O`, the inhibition (Raji [1]) is reported as “Dose-dependent effect”, the Activity (Raji [2]) is reported as 77% and the IC50 [3] is reported as 17.2 nM. The IC50 [4] was 15 nM, the Activity (Raji [5]) was 45% and the Activity (Raji [6]) was 13.2%. It also gave a viability at 48 h, 1000 mol ratio/TPA [7] of 60% and an Activity (Raji [8]) of 100%.

With `O=C1Nc2ccccc2N2C(O)=CNN=C12` the inhibition (Raji [1]) was “Dose-dependent effect”, the Activity (Raji [2]) was 77.6% and the Activity (Raji [5]) was 46%. The Activity (Raji [6]) was 13.2%, the viability at 48 h, 1000 mol ratio/TPA [7] was 60% and the Activity (Raji [8]) was 100%.

For `O=C1CN2C(=NN1)C(=O)Nc1ccccc12`, the inhibition (Raji [1]) was “Dose-dependent effect”, the Activity (Raji [2]) was 78% and the Activity (Raji [5]) was 46.3%. For the same molecule, the Activity (Raji [6]) was 13.6%, the viability at 48 h, 1000 mol ratio/TPA [7] was 60% and the Activity (Raji [8]) was 100%.

Work on `CC1(C)CC[C@]2(C(=O)O)CC[C@]3(C)C(=CC[C@@H]4[C@@]5(C)CC[C@H](O)C(C)(C)[C@@H]5CC[C@]43C)[C@@H]2C1` [OLEANOLIC_ACID] yielded an Activity (Raji [2]) of 80%, an Activity (Raji [5]) of 30% and an Activity (Raji [6]) of 12.7%. The viability at 48 h, 1000 mol ratio/TPA [7] was 70% and the Activity (Raji [8]) was 100%.

With `C=CCn1c(=O)c(N/N=C/c2c(OC)cccc2OC)nc2ccccc21` the inhibition (Raji [1]) was “Dose-dependent effect”, the Activity (Raji [2]) was 73.5% and the IC50 [3] was 4.15 nM. The IC50 [4] was 3.5 nM, the Activity (Raji [5]) was 42% and the Activity (Raji [6]) was 10.8%. The viability at 48 h, 1000 mol ratio/TPA [7] was 60% and the Activity (Raji [8]) was 100%.

For `Oc1nc2ccccc2n2c(O)nnc12`, the inhibition (Raji [1]) was “Dose-dependent effect”, the Activity (Raji [2]) was 79.1% and the IC50 [3] was 30 nM. For the same molecule, the IC50 [4] was 25 nM, the Activity (Raji [5]) was 47.2% and the Activity (Raji [6]) was 15.6%. For the same molecule, the viability at 48 h, 1000 mol ratio/TPA [7] was 60% and the Activity (Raji [8]) was 100%.

With `O=C1CC(=O)N(c2nc3ccccc3[nH]c2=O)N1` the inhibition (Raji [1]) was “Dose-dependent effect”, the Activity (Raji [2]) was 83.9% and the Activity (Raji [5]) was 48%. For the same molecule, the Activity (Raji [6]) was 17.5%, the viability at 48 h, 1000 mol ratio/TPA [7] was 60% and the Activity (Raji [8]) was 100%.

With `C=CCn1c(=O)c(N/N=C/c2ccc(N(C)C)cc2)nc2ccccc21` the inhibition (Raji [1]) was “Dose-dependent effect”, the Activity (Raji [2]) was 73.2% and the IC50 [3] was 2.9 nM. For the same molecule, the IC50 [4] was 2.65 nM, the Activity (Raji [5]) was 41.6% and the Activity (Raji [6]) was 10.1%. For the same molecule, the viability at 48 h, 1000 mol ratio/TPA [7] was 60% and the Activity (Raji [8]) was 100%.

With `Oc1nc2ccccc2n2cnnc12` the inhibition (Raji [1]) was “Dose-dependent effect”, the Activity (Raji [2]) was 84.2% and the IC50 [3] was “Not Active”. For the same molecule, the IC50 [4] was “Not Active”, the Activity (Raji [5]) was 48.2% and the Activity (Raji [6]) was 18.6%. For the same molecule, the viability at 48 h, 1000 mol ratio/TPA [7] was 60% and the Activity (Raji [8]) was 100%.

With `O=c1[nH]c2ccccc2nc1Cl` the inhibition (Raji [1]) was “Dose-dependent effect”, the Activity (Raji [2]) was 80.2% and the Activity (Raji [5]) was 48.5%. It also gave an Activity (Raji [6]) of 16.7%, a viability at 48 h, 1000 mol ratio/TPA [7] of 50% and an Activity (Raji [8]) of 100%.

In the case of `CCOC(=O)Cn1c(=O)c(N/N=C/c2ccc(N(C)C)cc2)nc2ccccc21`, the inhibition (Raji [1]) is reported as “Dose-dependent effect”, the Activity (Raji [2]) is reported as 78.6% and the IC50 [3] is reported as 4.85 nM. The IC50 [4] was 4.5 nM, the Activity (Raji [5]) was 47.6% and the Activity (Raji [6]) was 12.7%. It also gave a viability at 48 h, 1000 mol ratio/TPA [7] of 60% and an Activity (Raji [8]) of 100%.

For `O=C(c1ccccc1)N1C(=S)NNC12Nc1ccccc1NC2=O` (stereo not given), the inhibition (Raji [1]) was “Dose-dependent effect”, the Activity (Raji [2]) was 85.2% and the IC50 [3] was “Not Active”. The IC50 [4] was “Not Active”, the Activity (Raji [5]) was 49.1% and the Activity (Raji [6]) was 19.1%. The viability at 48 h, 1000 mol ratio/TPA [7] was 60% and the Activity (Raji [8]) was 100%.

For `NNc1nc2ccccc2[nH]c1=O`, the inhibition (Raji [1]) was “Dose-dependent effect”, the Activity (Raji [2]) was 78.1% and the IC50 [3] was 10.2 nM. It also gave an IC50 [4] of 9 nM, an Activity (Raji [5]) of 46.5% and an Activity (Raji [6]) of 14.9%. The viability at 48 h, 1000 mol ratio/TPA [7] was 60% and the Activity (Raji [8]) was 100%.

With `CN(C)c1ccc(/C=N/Nc2nc3ccccc3[nH]c2=O)cc1` the inhibition (Raji [1]) was “Dose-dependent effect”, the Activity (Raji [2]) was 71.7% and the IC50 [3] was 11.8 nM. The IC50 [4] was 9.8 nM, the Activity (Raji [5]) was 42.2% and the Activity (Raji [6]) was 13.9%. For the same molecule, the viability at 48 h, 1000 mol ratio/TPA [7] was 60% and the Activity (Raji [8]) was 100%.

With `O=C1CCC(=O)N(c2nc3ccccc3[nH]c2=O)N1` the inhibition (Raji [1]) was “Dose-dependent effect”, the Activity (Raji [2]) was 82.8% and the Activity (Raji [5]) was 47.7%. It also gave an Activity (Raji [6]) of 16.7%, a viability at 48 h, 1000 mol ratio/TPA [7] of 60% and an Activity (Raji [8]) of 100%.

— ChEMBL document CHEMBL2434890, “Design, synthesis and structure-activity relationship of novel quinoxaline derivatives as cancer chemopreventive agent by inhibition of tyrosine kinase receptor” (Eur J Med Chem, 2013)
